Our source for the MIC and IC50 values is ChEMBL document CHEMBL1154531, “Synthesis and structure-activity studies of novel homomorpholine oxazolidinone antibacterial agents” (Bioorg Med Chem Lett, 2009).

Values after ≈ are worked out from the molar mass of the structure shown.

Format in all cases: functional
One assay has as its system Staphylococcus aureus. Nature of the assay: Antibacterial activity against Staphylococcus aureus UC-76 SA-1 by micro broth method. In short, it runs like this:
(§1)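 Minimum inhibitory concentration determined by broth microdilution and reported in μg/mL.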

The subject of another assay is Streptococcus pneumoniae. Nature of the assay: Antibacterial activity against Streptococcus pneumoniae SV1 SP-3 by micro broth method. Summed up:
as §1

Another assay has as its system Enterococcus faecalis. Nature of the assay: Antibacterial activity against Enterococcus faecalis MGH-2 EF1-1 by micro broth method. In short, it runs like this:
as §1

Another assay relates to Streptococcus pyogenes. Nature of the assay: Antibacterial activity against Streptococcus pyogenes C-203 by micro broth method. In short, it runs like this:
as §1

A further assay has as its system Escherichia coli. Nature of the assay: Antibacterial activity against Escherichia coli by transcription-translation assay. In short, it runs like this:
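Cell-free E. coli coupled in vitro transcription/translation system with a luciferase reporter as read-out.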

With `CNC(=O)[C@H]1CN(c2ccc(N3CCCOCC3)c(F)c2)C(=O)O1`, the MIC – broadly, the least concentration at which growth counts as inhibited – against Staphylococcus aureus is 16 µg/mL (≈ 47.4 µM); in the assay on Streptococcus pneumoniae, 8 µg/mL (≈ 23.7 µM); in the assay with Enterococcus faecalis it was 16 µg/mL (≈ 47.4 µM); against Streptococcus pyogenes, 8 µg/mL (≈ 23.7 µM).

With `CNC(=O)[C@H]1CN(c2cc(F)c(N3CCCOCC3)c(F)c2)C(=O)O1`, the IC50 (usually the concentration at which inhibition is half-maximal) with Escherichia coli turned out to be 6.37 µM. Also, the MIC against Staphylococcus aureus was found to be 4 µg/mL (≈ 11.3 µM); in the assay on Streptococcus pneumoniae, 4 µg/mL (≈ 11.3 µM); in the assay on Enterococcus faecalis, 8 µg/mL (≈ 22.5 µM); with Streptococcus pyogenes, 4 µg/mL (≈ 11.3 µM).

`CC(=O)NC[C@H]1CN(c2cc(F)c(N3CCCOCC3)c(F)c2)C(=O)O1` returned an IC50 in the assay on Escherichia coli of 1.67 µM. Moreover, the MIC was found to be 2 µg/mL (≈ 5.41 µM) with Staphylococcus aureus, 1 µg/mL (≈ 2.71 µM) in the assay on Streptococcus pneumoniae, 1 µg/mL (≈ 2.71 µM) with Enterococcus faecalis and 1 µg/mL (≈ 2.71 µM) with Streptococcus pyogenes.

Consider `COC(=O)NC[C@H]1CN(c2cc(F)c(N3CCCOCC3)c(F)c2)C(=O)O1`, for which 1.9 µM corresponded to half-maximal inhibition in the assay with Escherichia coli (IC50). The minimum inhibitory concentration (MIC) in the assay on Staphylococcus aureus was 2 µg/mL (≈ 5.19 µM); against Streptococcus pneumoniae, 1 µg/mL (≈ 2.59 µM); in the assay on Enterococcus faecalis, 2 µg/mL (≈ 5.19 µM); against Streptococcus pyogenes, 1 µg/mL (≈ 2.59 µM).

As to `O=C1O[C@@H](Cn2ccnn2)CN1c1ccc(N2CCCOCC2)cc1`, the minimal inhibitory concentration (MIC) with Staphylococcus aureus stood at 16 µg/mL (≈ 46.6 µM); with Streptococcus pneumoniae it was 16 µg/mL (≈ 46.6 µM); against Enterococcus faecalis, 32 µg/mL (≈ 93.2 µM); against Streptococcus pyogenes, 8 µg/mL (≈ 23.3 µM).

Take `C[Si](C)(C)C#Cc1cn(C[C@H]2CN(c3cc(F)c(N4CCCOCC4)c(F)c3)C(=O)O2)nn1`: the MIC was over 32 µg/mL in the assay on Staphylococcus aureus, 4 µg/mL (≈ 8.41 µM) in the assay on Streptococcus pneumoniae, over 32 µg/mL in the assay on Enterococcus faecalis and 2 µg/mL (≈ 4.21 µM) against Streptococcus pyogenes.

Molecule `CC(=O)NC[C@H]1CN(c2ccc(N3CCCOCC3)c(F)c2)C(=O)O1` came in with an IC50 in the assay with Escherichia coli of 2.3 µM. The MIC in the assay on Staphylococcus aureus came out at 4 µg/mL (≈ 11.4 µM); with Streptococcus pneumoniae, 2 µg/mL (≈ 5.69 µM); against Enterococcus faecalis, 2 µg/mL (≈ 5.69 µM); in the assay on Streptococcus pyogenes, 2 µg/mL (≈ 5.69 µM).

Regarding `O=C1O[C@@H](CO)CN1c1ccc(N2CCCOCC2)cc1`, the minimum inhibitory concentration (MIC) in the assay with Staphylococcus aureus, against Streptococcus pneumoniae, against Enterococcus faecalis and with Streptococcus pyogenes was over 64 µg/mL throughout.

With `C#Cc1cn(C[C@H]2CN(c3cc(F)c(N4CCCOCC4)c(F)c3)C(=O)O2)nn1`, the MIC in the assay with Staphylococcus aureus was found to be 4 µg/mL (≈ 9.92 µM); against Streptococcus pneumoniae it was 2 µg/mL (≈ 4.96 µM); in the assay with Enterococcus faecalis it was 2 µg/mL (≈ 4.96 µM); against Streptococcus pyogenes, 2 µg/mL (≈ 4.96 µM).

On to `NC(=O)[C@H]1CN(c2ccc(N3CCCOCC3)c(F)c2)C(=O)O1`, for which the minimal inhibitory concentration (MIC) against Staphylococcus aureus was 8 µg/mL (≈ 24.7 µM); in the assay with Streptococcus pneumoniae it was 16 µg/mL (≈ 49.5 µM); with Enterococcus faecalis it was 16 µg/mL (≈ 49.5 µM); against Streptococcus pyogenes it was 8 µg/mL (≈ 24.7 µM).

With `O=C1O[C@@H](CO)CN1c1cc(F)c(N2CCCOCC2)c(F)c1`, the MIC came out at 4 µg/mL (≈ 12.2 µM) with Staphylococcus aureus, 4 µg/mL (≈ 12.2 µM) against Streptococcus pneumoniae, 8 µg/mL (≈ 24.4 µM) in the assay on Enterococcus faecalis and 2 µg/mL (≈ 6.09 µM) with Streptococcus pyogenes.

Consider `NC(=O)[C@H]1CN(c2cc(F)c(N3CCCOCC3)c(F)c2F)C(=O)O1`, for which, in the assay on Escherichia coli, the IC50 amounted to 23.4 µM. Moreover, the minimum inhibitory concentration (MIC) amounted to 16 µg/mL (≈ 44.5 µM) against Staphylococcus aureus, 16 µg/mL (≈ 44.5 µM) against Streptococcus pneumoniae, 32 µg/mL (≈ 89.1 µM) against Enterococcus faecalis and 16 µg/mL (≈ 44.5 µM) with Streptococcus pyogenes.

With `CNC(=O)[C@H]1CN(c2ccc(N3CCCOCC3)cc2)C(=O)O1`, the MIC in the assay on Staphylococcus aureus amounted to 32 µg/mL (≈ 100 µM); against Streptococcus pneumoniae, 32 µg/mL (≈ 100 µM); in the assay on Enterococcus faecalis, 64 µg/mL (≈ 200 µM); in the assay with Streptococcus pyogenes, 32 µg/mL (≈ 100 µM).

As for `NC(=O)[C@H]1CN(c2ccc(N3CCCOCC3)cc2)C(=O)O1`, the MIC in the assay on Staphylococcus aureus was 32 µg/mL (≈ 105 µM); in the assay with Streptococcus pneumoniae, 32 µg/mL (≈ 105 µM); in the assay on Enterococcus faecalis, 64 µg/mL (≈ 210 µM); against Streptococcus pyogenes it was 64 µg/mL (≈ 210 µM).

As for `COC(=O)NC[C@H]1CN(c2ccc(N3CCCOCC3)cc2)C(=O)O1`, the MIC in the assay with Staphylococcus aureus is 16 µg/mL (≈ 45.8 µM); in the assay on Streptococcus pneumoniae, 16 µg/mL (≈ 45.8 µM); in the assay on Enterococcus faecalis, 16 µg/mL (≈ 45.8 µM); against Streptococcus pyogenes it was 8 µg/mL (≈ 22.9 µM).

The molecule `CC(=O)NC[C@H]1CN(c2cc(F)c(N3CCCOCC3)c(F)c2F)C(=O)O1` gave an IC50 with Escherichia coli of 3.93 µM. Also, the MIC against Staphylococcus aureus worked out at 2 µg/mL (≈ 5.16 µM); against Streptococcus pneumoniae, 1 µg/mL (≈ 2.58 µM); in the assay with Enterococcus faecalis, 2 µg/mL (≈ 5.16 µM); in the assay on Streptococcus pyogenes, 2 µg/mL (≈ 5.16 µM).

On to `CC(C)(C)OC(=O)NC[C@H]1CN(c2ccc(N3CCCOCC3)c(F)c2)C(=O)O1`, for which the MIC in the assay with Staphylococcus aureus stood at 32 µg/mL (≈ 78.2 µM); against Streptococcus pneumoniae it was 32 µg/mL (≈ 78.2 µM); against Enterococcus faecalis, 64 µg/mL (≈ 156 µM); with Streptococcus pyogenes, 32 µg/mL (≈ 78.2 µM).

In the case of `CC(C)(C)OC(=O)NC[C@H]1CN(c2cc(F)c(N3CCCOCC3)c(F)c2)C(=O)O1`, the minimal inhibitory concentration (MIC) against Staphylococcus aureus worked out at 8 µg/mL (≈ 18.7 µM); in the assay with Streptococcus pneumoniae it was 16 µg/mL (≈ 37.4 µM); in the assay on Enterococcus faecalis, 32 µg/mL (≈ 74.9 µM); against Streptococcus pyogenes, 8 µg/mL (≈ 18.7 µM).

For `Cl.NC[C@H]1CN(c2ccc(N3CCCOCC3)c(F)c2)C(=O)O1`, the minimal inhibitory concentration (MIC) in the assay on Staphylococcus aureus, in the assay with Streptococcus pneumoniae, in the assay with Enterococcus faecalis and in the assay with Streptococcus pyogenes was over 64 µg/mL throughout.

In turn, `CNC(=O)[C@H]1CN(c2cc(F)c(N3CCCOCC3)c(F)c2F)C(=O)O1` returned an IC50 in the assay with Escherichia coli of 18.9 µM. For the same molecule, the MIC in the assay on Staphylococcus aureus came to 16 µg/mL (≈ 42.9 µM); against Streptococcus pneumoniae, 16 µg/mL (≈ 42.9 µM); in the assay with Enterococcus faecalis it was 32 µg/mL (≈ 85.7 µM); against Streptococcus pyogenes it was 16 µg/mL (≈ 42.9 µM).

With `CC(=O)NC[C@H]1CN(c2ccc(N3CCCOCC3)cc2)C(=O)O1`, the MIC is 8 µg/mL (≈ 24 µM) against Staphylococcus aureus, 8 µg/mL (≈ 24 µM) in the assay on Streptococcus pneumoniae, 16 µg/mL (≈ 48 µM) with Enterococcus faecalis and 8 µg/mL (≈ 24 µM) with Streptococcus pyogenes.

Regarding `CC(C)(C)OC(=O)NC[C@H]1CN(c2ccc(N3CCCOCC3)cc2)C(=O)O1`, the MIC with Staphylococcus aureus stood at 16 µg/mL (≈ 40.9 µM); with Streptococcus pneumoniae, 16 µg/mL (≈ 40.9 µM); against Enterococcus faecalis, 32 µg/mL (≈ 81.7 µM); in the assay on Streptococcus pyogenes it was 32 µg/mL (≈ 81.7 µM).

In the assay on Escherichia coli, `CCC(=O)NC[C@H]1CN(c2cc(F)c(N3CCCOCC3)c(F)c2)C(=O)O1` gave an IC50 of 2.1 µM. Also, the MIC came out at 2 µg/mL (≈ 5.22 µM) in the assay with Staphylococcus aureus, 2 µg/mL (≈ 5.22 µM) in the assay with Streptococcus pneumoniae, 2 µg/mL (≈ 5.22 µM) with Enterococcus faecalis and 1 µg/mL (≈ 2.61 µM) against Streptococcus pyogenes.

Consider `O=C1O[C@@H](Cn2ccnn2)CN1c1cc(F)c(N2CCCOCC2)c(F)c1`, for which the MIC against Staphylococcus aureus worked out at 2 µg/mL (≈ 5.27 µM); against Streptococcus pneumoniae it was 2 µg/mL (≈ 5.27 µM); against Enterococcus faecalis, 2 µg/mL (≈ 5.27 µM); with Streptococcus pyogenes it was 1 µg/mL (≈ 2.64 µM).

Consider `NC(=O)[C@H]1CN(c2cc(F)c(N3CCCOCC3)c(F)c2)C(=O)O1`, for which half-maximal inhibition with Escherichia coli (IC50) was put at 5.87 µM. Also, the MIC with Staphylococcus aureus worked out at 4 µg/mL (≈ 11.7 µM); in the assay with Streptococcus pneumoniae, 4 µg/mL (≈ 11.7 µM); in the assay on Enterococcus faecalis, 8 µg/mL (≈ 23.4 µM); in the assay with Streptococcus pyogenes it was 4 µg/mL (≈ 11.7 µM).

With `CC(=O)NC[C@H]1CN(c2ccc(N3CCOCC3)c(F)c2)C(=O)O1` [LINEZOLID], the MIC in the assay on Streptococcus pyogenes was found to be 2 µg/mL (≈ 5.93 µM).
